A selection: hits, their analogues and other compounds. The true share with any hit is near 2.2%.
S100A4 inh HTS = inhibitors of human S100A4 binding to myosin IIA peptide. 0.14% of 360,000 active. inhibition, % at 10.7 µM. P26447. S100A4/TAMRA-MyoIIA peptide fluorescence polarization;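 active means mean inhibition of at least 70% across replicates, with every replicate also reaching that level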
Target sequence (P26447 whole entry, looked up): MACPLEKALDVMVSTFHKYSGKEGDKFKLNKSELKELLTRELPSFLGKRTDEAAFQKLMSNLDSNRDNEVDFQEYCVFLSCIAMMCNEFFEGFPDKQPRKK
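Test system: S100A4 monomer protein. Medium: HEPES buffer with Ca2+, pH 7.2. Reagent: fluorescent myosin IIA peptide, 5 nM. Compound dosing: single-point compound testing. Timing: 5 min between mix addition and reading. Benchmarks: DMSO neutral and TFP positive wells.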
dFosB act = enhances mouse delta FosB homodimer DNA binding. P13346. purified delta FosB, TAMRA-CDK5 oligo fluorescence polarization; percent of positive-control signal above neutral wells. activation, % at 25 µM. 0.99% of 340,000 active. AID 493131;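 active means mean activation above about 17%, with every replicate also reaching it, limit read from the data, passing the limit was not always enough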
Target sequence (P13346 whole entry, looked up): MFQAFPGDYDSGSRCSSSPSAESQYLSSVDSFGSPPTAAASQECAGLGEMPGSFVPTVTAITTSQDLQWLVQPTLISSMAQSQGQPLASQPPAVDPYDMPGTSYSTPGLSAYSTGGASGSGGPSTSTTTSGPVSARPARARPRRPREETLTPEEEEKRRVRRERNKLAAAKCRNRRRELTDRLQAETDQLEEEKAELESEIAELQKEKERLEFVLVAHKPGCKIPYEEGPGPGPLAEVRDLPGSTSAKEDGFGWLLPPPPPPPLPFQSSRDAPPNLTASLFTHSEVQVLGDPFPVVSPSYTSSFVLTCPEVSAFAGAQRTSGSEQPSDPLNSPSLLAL
CFTR F508del cor = CFTR F508del correction in bronchial cells; activity (quench increase), % at 7.58 µM; CFBE cells, YFP halide quenching; stimulated with forskolin plus potentiator P3; % fluorescence drop versus neutral controls; AID 720511; 0.36% of 350,000 active;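 active means mean added fluorescence quench of at least 8% versus neutral control, with both replicates also reaching 8%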;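 further: cells transiently co-express mutant CFTR-F508del with the halide-sensitive YFP; corrector assay measuring rescue of mutant channel to the surface after 24 h compound exposure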
FGF22 binding = shifts melting point of recombinant human FGF22. recombinant FGF22 thermal shift, SYPRO orange fluorescence; percent of sucrose octasulfate shift, DMSO zero. AID 651658. 1.5% of 340,000 active. activity (Tm shift, normalised), % at 9.99 µM. Q9HCT0;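 active means mean Tm shift, scaled 0 neutral to 100 positive control, at about 1.3% or above, every replicate too, limit read from the data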
Target sequence (Q9HCT0 whole entry, looked up): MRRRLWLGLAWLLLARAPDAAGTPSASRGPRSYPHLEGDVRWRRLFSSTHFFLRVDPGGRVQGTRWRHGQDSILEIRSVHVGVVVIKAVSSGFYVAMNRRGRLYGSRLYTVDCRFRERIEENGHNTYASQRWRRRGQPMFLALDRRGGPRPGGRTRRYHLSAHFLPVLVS
Numbers stand for hits.

Results for CCC(C(=O)Nc1cccc(C(=O)O)c1C)c1ccccc1 (configuration not stated) ?
S100A4 inh HTS: inactive; dFosB act: inactive; CFTR F508del cor: inactive; FGF22 binding: 43

Results for Nc1ccc(C(=O)OCC(=O)N2c3ccccc3Sc3ccccc32)cc1[N+](=O)[O-] ?
dFosB act: inactive

Results for CCN(CC)C(=O)COc1ccc2oc(-c3ccco3)cc(=O)c2c1 ?
S100A4 inh HTS: inactive; dFosB act: inactive; CFTR F508del cor: inactive; FGF22 binding: 43.8

What do the screens show for `C[C@H]1CN([C@@H](C)CO)S(=O)(=O)c2ccc(C#CC3CC3)cc2O[C@H]1CN(C)C(=O)C1CCCCC1`?
CFTR F508del cor: inactive

How did CC(C)NC(=O)N(C)C[C@@H]1Oc2ccc(NS(=O)(=O)c3ccccc3)cc2C(=O)N([C@H](C)CO)C[C@@H]1C do in these assays?
S100A4 inh HTS: 111.9; CFTR F508del cor: inactive; FGF22 binding: inactive

How did CCOC(=O)C1(CC2CC2)CCN(C(=O)c2cc(C)nc3ccc(CC)cc23)CC1 do in these assays?
S100A4 inh HTS: inactive; dFosB act: inactive; CFTR F508del cor: inactive; FGF22 binding: 44

Results for O=C(CS(=O)(=O)c1ccc(Cl)c(Cl)c1)Nc1ccccc1Cl ?
dFosB act: inactive

What do the screens show for `CCOC(=O)NNS(=O)(=O)c1cc(Br)ccc1Br`?
S100A4 inh HTS: inactive; dFosB act: inactive; CFTR F508del cor: inactive; FGF22 binding: 43.2

What do the screens show for `C[C@@H](O)C#Cc1ccc2c(c1)O[C@@H](CN(C)C(=O)CC1CC1)[C@@H](C)CN([C@@H](C)CO)S2(=O)=O`?
S100A4 inh HTS: inactive; CFTR F508del cor: inactive; FGF22 binding: inactive

Results for CN1/C(=C\C(=O)COC(=O)c2ccco2)C(C)(C)c2ccccc21 ?
S100A4 inh HTS: inactive; dFosB act: inactive; CFTR F508del cor: inactive; FGF22 binding: inactive

What do the screens show for `COc1cc(C(=O)NCc2ccncc2)cc(OC)c1OC`?
S100A4 inh HTS: inactive; dFosB act: inactive; FGF22 binding: 42.9

What do the screens show for `CO[C@@H]1CN(C)C(=O)c2cc(NS(=O)(=O)c3ccccc3)ccc2OC[C@@H](C)N(Cc2cccnc2)C[C@H]1C`?
S100A4 inh HTS: inactive; CFTR F508del cor: inactive; FGF22 binding: inactive

How did Cc1cccc(-c2cc(N3CCCN(C)CC3)n3nccc3n2)c1 do in these assays?
S100A4 inh HTS: 112; CFTR F508del cor: inactive; FGF22 binding: inactive

How did Cc1ccc(Nc2nnc(SCC(=O)NC3CCCc4ccccc43)s2)cc1 (configuration not stated) do in these assays?
dFosB act: inactive

What do the screens show for `COc1cc(OC)c(NC2c3ccccc3C(=O)N2c2cc(C)ccn2)cc1Cl` (configuration not stated)?
S100A4 inh HTS: inactive; dFosB act: inactive; CFTR F508del cor: inactive; FGF22 binding: 3.4

How did Cc1noc(C)c1NC(=O)Nc1ccc2c(c1)C(=O)N([C@@H](C)CO)C[C@@H](C)[C@@H](CN(C)CC1CCCCC1)OCCCC[C@@H](C)O2 do in these assays?
S100A4 inh HTS: inactive; CFTR F508del cor: inactive; FGF22 binding: inactive

How did Nc1nc(NCCCN2CCOCC2)nc(Nc2ccccc2F)c1[N+](=O)[O-] do in these assays?
S100A4 inh HTS: inactive; dFosB act: 25; CFTR F508del cor: inactive; FGF22 binding: inactive

Results for O=C(C[C@@H]1C=C[C@@H](NS(=O)(=O)c2cccc(F)c2)[C@@H](CO)O1)NCc1ccc2c(c1)OCO2 ?
S100A4 inh HTS: 83.4; CFTR F508del cor: inactive; FGF22 binding: inactive

How did CN1CCN(Cc2nc3ccccc3c(=O)n2Cc2nc(-c3cccc([N+](=O)[O-])c3)cs2)CC1 do in these assays?
S100A4 inh HTS: inactive; dFosB act: inactive; CFTR F508del cor: inactive; FGF22 binding: inactive

Results for CCc1csc(N2[C@H](C#N)[C@@H](c3ccc(-c4ccc(F)cc4)cc3)[C@H]2CO)n1 ?
S100A4 inh HTS: inactive; CFTR F508del cor: inactive; FGF22 binding: inactive

How did C/C=C/c1cnc2c(c1)C(=O)N([C@@H](C)CO)C[C@H](C)[C@H](CN(C)C(=O)c1ccc3c(c1)OCO3)O2 do in these assays?
S100A4 inh HTS: inactive; CFTR F508del cor: inactive; FGF22 binding: inactive

How did COc1ccc(-c2cc3c(=O)n(CC(=O)NCCCc4ccccc4)ncn3n2)cc1 do in these assays?
S100A4 inh HTS: inactive; dFosB act: inactive; CFTR F508del cor: inactive; FGF22 binding: inactive

Results for COc1cc(OC)c(OC)cc1/C=C/c1cc(C(F)(F)F)[nH]c(=O)n1 ?
S100A4 inh HTS: inactive; dFosB act: inactive; CFTR F508del cor: inactive; FGF22 binding: 43

How did Cn1c(-c2ccccc2)c[n+]2c1-c1ccccc1C2 do in these assays?
S100A4 inh HTS: inactive; dFosB act: inactive; CFTR F508del cor: inactive; FGF22 binding: 44.7

What do the screens show for `C[C@@H]1CCCCO[C@H](CN(C)S(=O)(=O)c2ccc(F)cc2)[C@@H](C)CN([C@@H](C)CO)C(=O)c2cc(NC(=O)c3ccccc3)ccc2O1`?
S100A4 inh HTS: inactive; CFTR F508del cor: inactive; FGF22 binding: inactive

Results for COc1ccc(NC(=O)N(C)C[C@H]2OCCCC[C@@H](C)Oc3ccc(NC(=O)NC4CCCCC4)cc3C(=O)N([C@H](C)CO)C[C@@H]2C)cc1 ?
S100A4 inh HTS: 134.2; CFTR F508del cor: inactive; FGF22 binding: inactive

How did Cc1ccc(/C=N/n2c(-c3cccc(Cl)c3)n[nH]c2=S)o1 do in these assays?
S100A4 inh HTS: inactive; CFTR F508del cor: inactive; FGF22 binding: inactive

What do the screens show for `COc1ccc(NC(=O)Nc2ccc(F)cc2F)c(C)c1`?
dFosB act: inactive

What do the screens show for `O=C(Nc1ccc2c(c1)C(=O)NC2=O)c1cc(Cl)ccc1Cl`?
S100A4 inh HTS: inactive; dFosB act: inactive; CFTR F508del cor: inactive; FGF22 binding: inactive

Results for Cc1ccc(S(=O)(=O)N[C@@H]2C=C[C@H](CC(=O)NC3CCCCC3)O[C@H]2CO)cc1 ?
S100A4 inh HTS: inactive; CFTR F508del cor: inactive; FGF22 binding: inactive

How did CN(C)C(=O)c1cccc(-c2ccc3c(c2)[C@@H]2[C@@H](CCN2C(=O)C2CCC2)[C@@H](CO)N3)c1 do in these assays?
S100A4 inh HTS: inactive; CFTR F508del cor: inactive

How did O=C(Cn1nnc(-c2ccc(Cl)cc2)n1)NCc1ccco1 do in these assays?
S100A4 inh HTS: inactive; dFosB act: inactive; CFTR F508del cor: inactive; FGF22 binding: inactive

How did O=C(Nc1ccccc1F)N1CC(=O)N2[C@H](C1)[C@@H](c1ccc(-c3cccnc3)cc1)[C@@H]2CO do in these assays?
S100A4 inh HTS: inactive; CFTR F508del cor: inactive

Results for C[C@H](CO)N1C[C@H](C)[C@H](CN(C)Cc2cccnc2)Oc2cc(C#CCN(C)C)ccc2S1(=O)=O ?
S100A4 inh HTS: inactive; CFTR F508del cor: inactive; FGF22 binding: inactive

Results for CCOc1cc(C(=O)Nc2cccc(C(C)=O)c2)ccc1OCC(=O)N1CCCCC1 ?
S100A4 inh HTS: inactive; dFosB act: inactive; CFTR F508del cor: inactive; FGF22 binding: 43.8

How did COC(=O)c1ccc(CS(=O)(=O)c2ccc(F)cc2)o1 do in these assays?
S100A4 inh HTS: inactive; dFosB act: inactive; CFTR F508del cor: 9.5; FGF22 binding: inactive

Results for N#C/C(=C\c1cccnc1)C(=O)Nc1ccc(C(=O)O)cc1 ?
S100A4 inh HTS: inactive; dFosB act: inactive; CFTR F508del cor: inactive; FGF22 binding: 43.5

How did Cc1ccc2nc(-c3ccc(NC(=O)Cc4cccs4)cc3)[nH]c2c1 do in these assays?
S100A4 inh HTS: inactive; dFosB act: inactive; CFTR F508del cor: inactive; FGF22 binding: 1.8

Results for CC1CN(S(=O)(=O)c2ccc(C(=O)N3CCc4ccccc43)cc2)CC(C)O1 (configuration not stated) ?
S100A4 inh HTS: inactive; dFosB act: inactive; CFTR F508del cor: 15.6; FGF22 binding: inactive

Compound activity: PubChem BioAssay, Broad Institute
